# Measured values: ChEMBL document CHEMBL5046323, “Discovery of Phospholipase D Inhibitors with Improved Drug-like Properties and Central Nervous System Penetrance” (ACS Med Chem Lett, 2022)
# How the values were obtained:
# [1] = Clearance in iv dosed rat administered as cassette dose; type: ADME, organism-based; details: in vivo
# Summary of the method: (§1)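 Rat IV clearance from cassette dosing; unbound clearance calculated as CL/fu.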
# Phospholipase D2 = Phospholipase D2 (Homo sapiens, UniProt O14939); experiment: Inhibition of PLD2 (unknown origin) expressed in human HEK cells by immunoprecipitation; type: cell-based
# Summary of the method: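 PLD1 or PLD2 immunoprecipitated from HEK-293 cell lysates and captured on plate with an antibody (ELISA format); 08:0 phosphatidylcholine substrate; released choline detected by Amplex Red readout.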
# [2] = Microsomal stability in rat liver microsomes assessed as intrinsic clearance; type: ADME, Microsome; details: read-out: CLH
# Summary of the method: (§2)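 Intrinsic clearance (CLint) determined in rat or human liver microsomes.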
# [3] = Unbound clearance in iv dosed rat administered as cassette dose; type: ADME, organism-based; details: in vivo; summary of the method: as §1
# [4] = Kinetic solubility of compound at pH 6.8; type: physicochemical; details: buffer, read-out: Kinetic_solubility
# Summary of the method: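 Kinetic solubility measured at pH 6.8.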
# [5] = Microsomal stability in human liver microsomes assessed as intrinsic clearance; type: ADME, Microsome; details: read-out: CLH; summary of the method: as §2
# Phospholipase D1 = target: T1, Phospholipase D1 (Homo sapiens, UniProt Q13393); experiment: Inhibition of PLD1 (unknown origin) expressed in human HEK cells by immunoprecipitation assay; type: cell-based
# T1 sequence (Q13393 whole entry): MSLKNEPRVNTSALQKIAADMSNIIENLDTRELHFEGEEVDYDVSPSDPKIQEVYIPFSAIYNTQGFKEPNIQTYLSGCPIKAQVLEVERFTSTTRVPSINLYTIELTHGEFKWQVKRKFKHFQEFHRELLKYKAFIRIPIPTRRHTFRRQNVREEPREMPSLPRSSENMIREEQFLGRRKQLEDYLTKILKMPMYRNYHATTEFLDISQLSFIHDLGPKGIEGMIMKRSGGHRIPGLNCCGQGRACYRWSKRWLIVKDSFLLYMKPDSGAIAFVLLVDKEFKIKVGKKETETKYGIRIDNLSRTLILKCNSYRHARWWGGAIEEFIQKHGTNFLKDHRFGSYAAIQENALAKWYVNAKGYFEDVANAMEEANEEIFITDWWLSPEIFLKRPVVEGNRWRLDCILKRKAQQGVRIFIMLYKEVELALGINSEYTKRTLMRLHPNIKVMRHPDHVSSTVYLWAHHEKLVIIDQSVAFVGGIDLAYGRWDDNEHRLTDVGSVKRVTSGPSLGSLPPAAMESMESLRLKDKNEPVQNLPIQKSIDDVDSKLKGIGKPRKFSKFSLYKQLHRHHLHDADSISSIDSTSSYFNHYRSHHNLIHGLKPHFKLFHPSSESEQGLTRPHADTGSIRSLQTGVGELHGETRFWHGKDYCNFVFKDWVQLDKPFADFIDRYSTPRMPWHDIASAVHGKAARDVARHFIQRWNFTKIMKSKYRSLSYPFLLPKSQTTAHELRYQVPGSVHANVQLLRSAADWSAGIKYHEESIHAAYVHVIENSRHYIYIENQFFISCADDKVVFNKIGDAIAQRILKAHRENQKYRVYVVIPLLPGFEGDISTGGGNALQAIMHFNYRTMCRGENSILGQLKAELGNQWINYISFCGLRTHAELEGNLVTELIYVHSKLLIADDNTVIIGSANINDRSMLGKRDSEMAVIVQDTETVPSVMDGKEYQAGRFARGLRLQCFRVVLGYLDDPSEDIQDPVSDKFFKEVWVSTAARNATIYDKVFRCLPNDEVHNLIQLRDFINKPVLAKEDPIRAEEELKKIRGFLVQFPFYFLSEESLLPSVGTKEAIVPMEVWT
# MDR1 (P-gp) = experiment: Efflux ratio of apparent permeability from basolateral to apical side over apical to basolateral side in dog MDCK-MDR1 cells; type: ADME, cell-based, Canis lupus familiaris
# Summary of the method: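 Efflux ratio calculated as Papp(B–A)/Papp(A–B) across MDR1-transfected MDCK monolayers.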
# [6] = target: Phospholipase D1 (Homo sapiens) (UniProt Q13393); experiment: Inhibition of PLD1 in human Calu-1 cells assessed as reduction in d9-phosphobutanol formation by mass spectrometry-based transphosphatidylation assay
# BCRP = experiment: Efflux ratio of apparent permeability from basolateral to apical side over apical to basolateral side in dog MDCK-BCRP cells; type: ADME, cell-based, Canis lupus familiaris
# Sequence of Phospholipase D2 (O14939 whole entry): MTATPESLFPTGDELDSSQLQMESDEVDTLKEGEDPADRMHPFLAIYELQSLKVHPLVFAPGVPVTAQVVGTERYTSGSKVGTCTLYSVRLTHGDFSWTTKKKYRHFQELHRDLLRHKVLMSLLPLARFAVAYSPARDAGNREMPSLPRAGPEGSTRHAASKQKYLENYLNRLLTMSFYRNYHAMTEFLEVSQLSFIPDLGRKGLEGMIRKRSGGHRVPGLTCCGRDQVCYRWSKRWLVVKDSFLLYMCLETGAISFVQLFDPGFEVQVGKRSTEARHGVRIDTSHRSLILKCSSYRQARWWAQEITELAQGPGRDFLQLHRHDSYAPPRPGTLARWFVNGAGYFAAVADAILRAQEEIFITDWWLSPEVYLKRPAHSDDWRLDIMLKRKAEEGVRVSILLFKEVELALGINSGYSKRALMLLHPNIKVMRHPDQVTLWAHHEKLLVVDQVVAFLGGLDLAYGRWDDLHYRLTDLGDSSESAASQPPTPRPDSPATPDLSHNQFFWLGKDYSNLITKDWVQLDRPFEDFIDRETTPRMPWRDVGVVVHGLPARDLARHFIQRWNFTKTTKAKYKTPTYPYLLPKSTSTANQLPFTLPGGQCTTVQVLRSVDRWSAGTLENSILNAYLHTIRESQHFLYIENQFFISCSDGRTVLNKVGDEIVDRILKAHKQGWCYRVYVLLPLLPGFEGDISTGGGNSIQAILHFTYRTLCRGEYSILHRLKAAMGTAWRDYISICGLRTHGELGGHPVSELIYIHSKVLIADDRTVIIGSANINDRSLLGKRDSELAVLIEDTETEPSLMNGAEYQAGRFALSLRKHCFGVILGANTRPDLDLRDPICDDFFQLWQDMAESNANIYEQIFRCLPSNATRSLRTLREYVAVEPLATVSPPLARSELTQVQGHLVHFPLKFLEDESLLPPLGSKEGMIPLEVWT
Compound,clearance [1],IC50 (Phospholipase D2),CLint scaled [2],CL free [3],solubility kinetic [4],CLint scaled [5],IC50 (Phospholipase D1),efflux ratio (MDR1 (P-gp)),IC50 [6],efflux ratio (BCRP)
C[C@@H](CN1CCC2(CC1)C(=O)NCN2c1cccc(F)c1)NC(=O)c1ccc(Br)cc1,36 mL/min/kg,67 nM,312 mL/min/kg,> 3800 mL/min/kg,3.8 µg/mL,89 mL/min/kg,,,,
C[C@@H]1CN(C(=O)[C@H](C)N2CCC(n3c(=O)[nH]c4ccccc43)CC2)Cc2ccccc21,,320 nM,> 300 mL/min/kg,,,> 200 mL/min/kg,100 nM,22,6 nM,
CC(=O)N(C)CCN1CCC(n2c(=O)[nH]c3cc(Cl)ccc32)CC1,,> 10000 nM,,,,,130 nM,24,180 nM,
C[C@@H](CN1CCC(n2c(=O)[nH]c3ccccc32)CC1)NC(=O)c1ccc(F)cc1,,5600 nM,170 mL/min/kg,,,< 4 mL/min/kg,33 nM,82,16 nM,
C[C@@H](CN1CCC2(CC1)OC(=O)Nc1cccnc12)NC(=O)c1ccc(F)cc1,40 mL/min/kg,4100 nM,48 mL/min/kg,83 mL/min/kg,59 µg/mL,13 mL/min/kg,200 nM,68,54 nM,
C[C@@H](CN1CCC2(CC1)NC(=O)Nc1ccccc12)NC(=O)c1ccc(F)cc1,15 mL/min/kg,> 10000 nM,66 mL/min/kg,74 mL/min/kg,51 µg/mL,14 mL/min/kg,280 nM,67,720 nM,
C[C@@H]1CNCCN1C(=O)[C@H](C)N1CCC(n2c(=O)[nH]c3ccccc32)CC1,,,84 mL/min/kg,,,12 mL/min/kg,140 nM,5.4,180 nM,
C[C@@H]1CN(C(=O)[C@H](C)N2CCC(n3c(=O)[nH]c4ccccc43)CC2)CCN1,39 mL/min/kg,,29 mL/min/kg,73 mL/min/kg,,< 5 mL/min/kg,320 nM,13,190 nM,
C[C@@H](C(=O)N1CCNC(C)(C)C1)N1CCC(n2c(=O)[nH]c3ccccc32)CC1,39 mL/min/kg,7000 nM,56 mL/min/kg,73 mL/min/kg,,8 mL/min/kg,360 nM,5.2,280 nM,
C[C@@H](CN1CCC2(CC1)OC(=O)Nc1cc(F)ccc12)NC(=O)c1ccc(F)cc1,,1000 nM,250 mL/min/kg,,,68 mL/min/kg,71 nM,42,78 nM,
C[C@@H](CN1CCC2(CC1)c1ccccc1NC(=O)N2C)NC(=O)c1ccc(F)cc1,,> 10000 nM,113 mL/min/kg,,71 µg/mL,39 mL/min/kg,> 10000 nM,93,> 10000 nM,
C[C@@H](CN1CCC2(CC1)OC(=O)NC[C@H]2c1cccc(F)c1)NC(=O)c1ccc(F)cc1,119 mL/min/kg,64 nM,394 mL/min/kg,308 mL/min/kg,61 µg/mL,38 mL/min/kg,22 nM,12,2 nM,
C[C@@H](CN1CCC(c2n[nH]c3ccccc23)CC1)NC(=O)c1ccc(F)cc1,,> 10000 nM,311 mL/min/kg,,,42 mL/min/kg,970 nM,8,4200 nM,
C[C@@H](C(=O)N1CCC(F)(F)C1)N1CCC(n2c(=O)[nH]c3ccccc32)CC1,34 mL/min/kg,2900 nM,> 300 mL/min/kg,192 mL/min/kg,,10 mL/min/kg,170 nM,2.5,1200 nM,1.2
C[C@H]1CN(C(=O)[C@H](C)N2CCC(n3c(=O)[nH]c4ccccc43)CC2)CCN1,39 mL/min/kg,1100 nM,< 10 mL/min/kg,73 mL/min/kg,,< 5 mL/min/kg,76 nM,5.5,160 nM,2.3
C[C@@H](CN1CCC(N2CCNC2=O)CC1)NC(=O)c1ccc(F)cc1,,> 10000 nM,16 mL/min/kg,,,< 4 mL/min/kg,> 10000 nM,7.7,> 10000 nM,
CC[C@H]1CN(C(=O)[C@H](C)N2CCC(n3c(=O)[nH]c4ccccc43)CC2)CCN1,,920 nM,59 mL/min/kg,,,< 4 mL/min/kg,68 nM,50,44 nM,
C[C@@H](CN1CCC2(CC1)CC(=O)Nc1ccccc12)NC(=O)c1ccc(F)cc1,8.6 mL/min/kg,> 10000 nM,83 mL/min/kg,42 mL/min/kg,59 µg/mL,28 mL/min/kg,490 nM,11,460 nM,
C[C@@H](CN1CCC(n2c(=O)oc3ccccc32)CC1)NC(=O)c1ccc(F)cc1,,> 10000 nM,314 mL/min/kg,,,23 mL/min/kg,9300 nM,2,> 10000 nM,
C[C@@H]1CN(C(=O)[C@H](C)N2CCC(n3c(=O)[nH]c4ccccc43)CC2)C[C@H](C)N1,45 mL/min/kg,200 nM,43 mL/min/kg,68 mL/min/kg,,6.9 mL/min/kg,40 nM,14,32 nM,
C[C@@H](CN1CCC2(CC1)OC(=O)Nc1ccncc12)NC(=O)c1ccc(F)cc1,48 mL/min/kg,3200 nM,50 mL/min/kg,69 mL/min/kg,58 µg/mL,12 mL/min/kg,110 nM,47,78 nM,
C[C@@H](CN1CCC2(CC1)OC(=O)Nc1ccccc12)NC(=O)c1ccc(F)cc1,40 mL/min/kg,1300 nM,103 mL/min/kg,172 mL/min/kg,76 µg/mL,39 mL/min/kg,66 nM,218,74 nM,
C[C@@H](C(=O)N1CCOCC1)N1CCC(n2c(=O)[nH]c3ccccc32)CC1,13 mL/min/kg,> 10000 nM,162 mL/min/kg,,,< 5 mL/min/kg,380 nM,36,560 nM,1.5
C[C@@H](CN1CCC(N2C(=O)Cc3ccccc32)CC1)NC(=O)c1ccc(F)cc1,,> 10000 nM,311 mL/min/kg,,,42 mL/min/kg,1200 nM,8,1100 nM,
